From ChEMBL document CHEMBL1142361, “Phenylglycine and phenylalanine derivatives as potent and selective HDAC1 inhibitors (SHI-1)” (Bioorg Med Chem Lett, 2008)
Values after ≈ are worked out from the molar mass of the structure shown. One block for each compound: values may come before it.

Key:
HCT-116 = test: Antiproliferative activity against human HCT116 cells after 72 hrs; type: functional
[1] = Aqueous solubility at pH 7 by HPLC; type: physicochemical; settings: buffer
How it was run: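 A 200 µM sample in PBS-buffered water at pH 7 was agitated 24 h at room temperature and then filtered. A 100 µM reference was fully dissolved in MeOH:MeCN:DMSO (8:1:1). Both were run by the same high-throughput HPLC method, and the peak areas were compared to give the dissolved concentration. The assay caps at 200 µM.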

[2] = Log D at pH 7 by HPLC; type: physicochemical; settings: buffer
[3] = Selectivity for HDAC1 over HDAC5
[4] = biological target: T1, Histone deacetylase 8 (Homo sapiens) (UniProt Q9BY41); test: Inhibition of HDAC8
T1 sequence (whole entry): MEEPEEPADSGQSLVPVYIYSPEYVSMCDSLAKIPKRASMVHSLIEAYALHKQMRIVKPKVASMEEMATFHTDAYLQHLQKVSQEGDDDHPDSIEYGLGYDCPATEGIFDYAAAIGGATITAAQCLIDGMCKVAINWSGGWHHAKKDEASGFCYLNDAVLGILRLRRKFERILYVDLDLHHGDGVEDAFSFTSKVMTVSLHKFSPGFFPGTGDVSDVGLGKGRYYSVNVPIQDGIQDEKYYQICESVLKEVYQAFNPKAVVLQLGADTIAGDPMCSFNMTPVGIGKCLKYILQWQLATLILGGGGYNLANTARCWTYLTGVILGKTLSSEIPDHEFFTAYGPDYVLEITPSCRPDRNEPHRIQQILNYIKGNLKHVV

[5] = Drug level in HCT116 cells xenografted mouse plasma at ip qd after 2 hrs on day 21
[6] = Bioavailability in rhesus monkey at 1 mg/kg, po; type: ADME, organism-based, Macaca mulatta; settings: in vivo
[7] = Drug level in HCT116 cells xenografted mouse plasma at 65 mg/kg, ip qd after 24 hrs on day 21; type: ADME, organism-based, HCT-116; set-up: dose 65 mg/kg, route intraperitoneal
How it was run: (§1)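 Mice bearing HCT116 xenografts were dosed ip in a 21-day study at 50, 65 and 80 mg/kg alongside vehicle. Plasma drug levels were measured 2, 4 and 24 h post-dose.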

[8] = Volume of distribution at steady state in dog at 0.5 mg/kg, iv and 1 mg/kg, po; type: ADME, organism-based, Canis lupus familiaris; settings: in vivo, read-out: Vdss
[9] = Selectivity for HDAC1 over HDAC6
[10] = Clearance in rhesus monkey at 0.5 mg/kg, iv and 1 mg/kg, po; type: ADME, organism-based, Macaca mulatta; settings: in vivo
[11] = Selectivity for HDAC1 over HDAC8
[12] = Half life in rhesus monkey at 0.5 mg/kg, iv and 1 mg/kg, po; type: ADME, organism-based, Macaca mulatta; settings: in vivo
[13] = Bioavailability in dog at 1 mg/kg, po; type: ADME, organism-based, Canis lupus familiaris; settings: in vivo
[14] = Selectivity for HDAC1 over HDAC7
[15] = Drug level in HCT116 cells xenografted mouse plasma at 65 mg/kg, ip qd after 2 hrs on day 21; type: ADME, organism-based, HCT-116; set-up: dose 65 mg/kg, route intraperitoneal; how it was run: as §1
[16] = biological target: Histone deacetylase 4 (Homo sapiens) (UniProt P56524); test: Inhibition of HDAC4
Histone deacetylase 4 (Homo sapiens), sequence (P56524 whole entry): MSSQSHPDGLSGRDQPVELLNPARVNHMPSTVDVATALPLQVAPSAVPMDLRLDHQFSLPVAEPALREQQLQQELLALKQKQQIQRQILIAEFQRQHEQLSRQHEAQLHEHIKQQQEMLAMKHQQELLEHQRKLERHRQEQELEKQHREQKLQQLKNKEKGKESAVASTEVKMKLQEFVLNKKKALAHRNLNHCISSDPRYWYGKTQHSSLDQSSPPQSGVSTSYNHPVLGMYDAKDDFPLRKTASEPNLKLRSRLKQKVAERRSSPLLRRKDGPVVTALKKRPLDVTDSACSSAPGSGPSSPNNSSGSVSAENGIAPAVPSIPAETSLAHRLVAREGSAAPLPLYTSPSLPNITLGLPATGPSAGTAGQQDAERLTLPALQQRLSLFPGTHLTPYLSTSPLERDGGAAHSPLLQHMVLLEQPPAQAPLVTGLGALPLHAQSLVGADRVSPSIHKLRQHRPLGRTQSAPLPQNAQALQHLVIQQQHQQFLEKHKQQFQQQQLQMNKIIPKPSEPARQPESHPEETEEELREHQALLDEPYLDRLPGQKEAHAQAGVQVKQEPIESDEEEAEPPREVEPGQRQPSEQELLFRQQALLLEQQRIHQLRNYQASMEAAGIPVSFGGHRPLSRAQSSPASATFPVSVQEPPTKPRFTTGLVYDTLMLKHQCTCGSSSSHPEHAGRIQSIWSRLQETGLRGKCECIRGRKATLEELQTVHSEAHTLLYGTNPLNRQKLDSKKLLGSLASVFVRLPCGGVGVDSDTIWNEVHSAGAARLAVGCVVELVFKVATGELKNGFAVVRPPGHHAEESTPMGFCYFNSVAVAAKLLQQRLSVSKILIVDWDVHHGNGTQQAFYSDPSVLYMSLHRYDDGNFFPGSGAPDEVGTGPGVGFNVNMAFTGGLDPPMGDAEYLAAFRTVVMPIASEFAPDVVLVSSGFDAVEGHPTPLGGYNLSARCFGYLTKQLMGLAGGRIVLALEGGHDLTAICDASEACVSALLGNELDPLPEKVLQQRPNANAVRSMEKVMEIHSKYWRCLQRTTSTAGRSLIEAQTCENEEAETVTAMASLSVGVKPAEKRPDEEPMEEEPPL

[17] = Drug level in HCT116 cells xenografted mouse plasma at ip qd after 4 hrs on day 21
[18] = biological target: T2, Histone deacetylase 11 (Homo sapiens) (UniProt Q96DB2); test: Inhibition of HDAC11
T2 sequence (whole entry): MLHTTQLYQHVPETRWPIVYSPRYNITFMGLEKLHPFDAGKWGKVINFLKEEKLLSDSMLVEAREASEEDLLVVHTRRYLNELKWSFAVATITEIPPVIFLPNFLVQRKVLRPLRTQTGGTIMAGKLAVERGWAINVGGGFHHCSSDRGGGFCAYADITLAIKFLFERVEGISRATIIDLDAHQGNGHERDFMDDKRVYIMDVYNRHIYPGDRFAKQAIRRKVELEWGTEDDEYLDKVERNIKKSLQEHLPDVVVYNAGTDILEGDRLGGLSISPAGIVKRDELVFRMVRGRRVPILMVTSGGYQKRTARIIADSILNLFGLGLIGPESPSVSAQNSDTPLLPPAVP

[19] = biological target: Histone deacetylase 3 (Homo sapiens) (UniProt O15379); test: Inhibition of HDAC3
Histone deacetylase 3 (Homo sapiens), sequence (O15379 whole entry): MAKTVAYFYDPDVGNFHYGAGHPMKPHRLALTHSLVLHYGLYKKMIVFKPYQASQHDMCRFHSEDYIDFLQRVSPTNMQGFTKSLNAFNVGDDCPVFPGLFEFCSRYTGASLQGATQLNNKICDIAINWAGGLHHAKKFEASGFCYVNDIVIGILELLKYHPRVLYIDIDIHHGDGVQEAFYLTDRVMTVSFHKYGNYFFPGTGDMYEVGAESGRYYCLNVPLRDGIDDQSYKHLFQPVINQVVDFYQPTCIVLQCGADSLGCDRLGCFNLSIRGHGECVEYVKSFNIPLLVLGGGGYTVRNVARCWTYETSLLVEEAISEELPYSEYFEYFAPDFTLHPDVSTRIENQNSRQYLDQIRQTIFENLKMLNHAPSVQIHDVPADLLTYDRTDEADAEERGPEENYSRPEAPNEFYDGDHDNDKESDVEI

[20] = biological target: T3, Histone deacetylase 7 (Homo sapiens) (UniProt Q8WUI4); test: Inhibition of HDAC7
T3 sequence (whole entry): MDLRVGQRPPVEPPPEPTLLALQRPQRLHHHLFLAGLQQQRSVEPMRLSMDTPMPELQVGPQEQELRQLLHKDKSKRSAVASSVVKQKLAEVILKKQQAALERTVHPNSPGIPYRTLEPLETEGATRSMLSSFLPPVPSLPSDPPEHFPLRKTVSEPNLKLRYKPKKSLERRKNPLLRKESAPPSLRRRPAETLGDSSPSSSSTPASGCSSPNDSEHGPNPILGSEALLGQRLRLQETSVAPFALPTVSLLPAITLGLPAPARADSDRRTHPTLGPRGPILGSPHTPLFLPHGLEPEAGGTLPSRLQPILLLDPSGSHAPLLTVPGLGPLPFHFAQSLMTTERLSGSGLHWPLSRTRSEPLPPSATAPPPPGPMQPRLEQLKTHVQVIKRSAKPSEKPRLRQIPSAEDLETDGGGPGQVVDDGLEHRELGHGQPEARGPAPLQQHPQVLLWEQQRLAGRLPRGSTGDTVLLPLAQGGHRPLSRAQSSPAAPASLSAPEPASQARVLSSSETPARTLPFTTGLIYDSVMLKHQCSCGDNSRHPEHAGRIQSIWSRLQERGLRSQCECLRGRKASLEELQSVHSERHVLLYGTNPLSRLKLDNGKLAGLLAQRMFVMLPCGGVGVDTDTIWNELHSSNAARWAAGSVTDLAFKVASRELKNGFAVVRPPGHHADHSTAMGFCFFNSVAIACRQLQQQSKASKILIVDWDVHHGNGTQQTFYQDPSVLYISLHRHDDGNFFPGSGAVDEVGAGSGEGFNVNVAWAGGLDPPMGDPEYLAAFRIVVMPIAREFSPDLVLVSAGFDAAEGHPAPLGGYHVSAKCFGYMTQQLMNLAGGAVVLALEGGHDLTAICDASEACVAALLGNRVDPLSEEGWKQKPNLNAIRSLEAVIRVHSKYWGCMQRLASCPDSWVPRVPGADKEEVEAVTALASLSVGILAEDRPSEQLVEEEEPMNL

[21] = biological target: Histone deacetylase 5 (Homo sapiens) (UniProt Q9UQL6); test: Inhibition of HDAC5
Histone deacetylase 5 (Homo sapiens), sequence (Q9UQL6 whole entry): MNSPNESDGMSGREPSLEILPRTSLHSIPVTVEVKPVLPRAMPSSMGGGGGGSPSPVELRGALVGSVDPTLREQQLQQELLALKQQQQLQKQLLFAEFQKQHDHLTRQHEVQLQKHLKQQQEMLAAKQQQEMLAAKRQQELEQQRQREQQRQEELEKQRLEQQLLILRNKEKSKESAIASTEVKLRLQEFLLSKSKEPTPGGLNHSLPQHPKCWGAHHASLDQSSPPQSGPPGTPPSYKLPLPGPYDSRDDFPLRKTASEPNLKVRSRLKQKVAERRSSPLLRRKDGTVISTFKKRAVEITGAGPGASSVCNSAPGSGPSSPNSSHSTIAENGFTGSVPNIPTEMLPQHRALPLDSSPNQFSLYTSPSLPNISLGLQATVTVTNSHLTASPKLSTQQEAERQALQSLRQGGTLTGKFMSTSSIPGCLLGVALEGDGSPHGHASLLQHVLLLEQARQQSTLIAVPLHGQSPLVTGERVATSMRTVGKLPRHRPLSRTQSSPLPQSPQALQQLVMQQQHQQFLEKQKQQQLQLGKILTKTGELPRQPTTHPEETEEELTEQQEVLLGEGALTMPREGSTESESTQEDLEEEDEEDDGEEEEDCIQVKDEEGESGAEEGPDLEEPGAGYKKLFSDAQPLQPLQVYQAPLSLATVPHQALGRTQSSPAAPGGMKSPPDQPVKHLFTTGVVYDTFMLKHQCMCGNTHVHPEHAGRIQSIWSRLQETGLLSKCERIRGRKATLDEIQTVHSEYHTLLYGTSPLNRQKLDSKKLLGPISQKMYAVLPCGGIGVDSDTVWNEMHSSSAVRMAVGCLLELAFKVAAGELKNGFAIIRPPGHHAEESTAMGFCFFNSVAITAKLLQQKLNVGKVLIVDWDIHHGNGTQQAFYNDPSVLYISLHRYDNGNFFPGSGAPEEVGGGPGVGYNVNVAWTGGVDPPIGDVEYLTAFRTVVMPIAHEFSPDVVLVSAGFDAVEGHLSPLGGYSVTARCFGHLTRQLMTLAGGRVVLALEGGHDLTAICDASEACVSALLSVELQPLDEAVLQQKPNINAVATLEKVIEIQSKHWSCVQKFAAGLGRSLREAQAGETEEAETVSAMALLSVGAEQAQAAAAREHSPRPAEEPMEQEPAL

[22] = Drug level in HCT116 cells xenografted mouse plasma at 65 mg/kg, ip qd after 4 hrs on day 21; type: ADME, organism-based, HCT-116; set-up: dose 65 mg/kg, route intraperitoneal; how it was run: as §1
[23] = Half life in dog at 0.5 mg/kg, iv and 1 mg/kg, po; type: ADME, organism-based, Canis lupus familiaris; settings: in vivo
[24] = Selectivity for HDAC1 over HDAC4
[25] = Bioavailability in rat at 4 mg/kg, po; type: ADME, organism-based; settings: in vivo
[26] = biological target: T4, Protein deacetylase HDAC6 (Homo sapiens) (UniProt Q9UBN7); test: Inhibition of HDAC6
T4 sequence (whole entry): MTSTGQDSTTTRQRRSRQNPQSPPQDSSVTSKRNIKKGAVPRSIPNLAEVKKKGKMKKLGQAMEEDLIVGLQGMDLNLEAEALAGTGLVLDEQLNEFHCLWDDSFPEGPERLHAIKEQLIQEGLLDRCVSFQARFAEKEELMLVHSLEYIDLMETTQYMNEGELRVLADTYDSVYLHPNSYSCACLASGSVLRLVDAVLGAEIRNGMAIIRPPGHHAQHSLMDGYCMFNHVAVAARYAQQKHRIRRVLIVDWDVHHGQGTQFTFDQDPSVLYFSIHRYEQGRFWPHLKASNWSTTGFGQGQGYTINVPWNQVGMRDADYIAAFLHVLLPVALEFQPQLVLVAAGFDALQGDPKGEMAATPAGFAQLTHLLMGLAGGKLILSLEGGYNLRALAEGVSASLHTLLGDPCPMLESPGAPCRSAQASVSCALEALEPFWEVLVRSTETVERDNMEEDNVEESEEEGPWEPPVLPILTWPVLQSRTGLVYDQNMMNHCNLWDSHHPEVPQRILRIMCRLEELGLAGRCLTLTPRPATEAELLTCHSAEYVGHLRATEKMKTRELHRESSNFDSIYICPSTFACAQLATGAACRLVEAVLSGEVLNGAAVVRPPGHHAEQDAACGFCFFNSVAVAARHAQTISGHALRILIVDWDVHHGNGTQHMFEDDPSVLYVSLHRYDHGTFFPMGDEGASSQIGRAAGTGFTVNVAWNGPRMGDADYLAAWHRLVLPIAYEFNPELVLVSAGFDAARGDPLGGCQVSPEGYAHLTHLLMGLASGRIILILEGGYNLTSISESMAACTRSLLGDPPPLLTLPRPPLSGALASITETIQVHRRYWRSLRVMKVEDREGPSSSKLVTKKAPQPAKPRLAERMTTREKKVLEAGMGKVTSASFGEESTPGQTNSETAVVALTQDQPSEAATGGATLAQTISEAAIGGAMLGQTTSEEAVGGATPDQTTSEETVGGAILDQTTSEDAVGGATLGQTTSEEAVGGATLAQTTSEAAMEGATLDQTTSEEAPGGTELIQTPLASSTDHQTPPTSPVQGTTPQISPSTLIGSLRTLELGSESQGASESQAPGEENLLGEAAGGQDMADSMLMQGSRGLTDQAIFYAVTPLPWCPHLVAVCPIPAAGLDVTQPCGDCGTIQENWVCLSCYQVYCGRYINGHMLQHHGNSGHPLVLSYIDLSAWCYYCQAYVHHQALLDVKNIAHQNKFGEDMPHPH

[27] = Clearance in dog at 0.5 mg/kg, iv and 1 mg/kg, po; type: ADME, organism-based, Canis lupus familiaris; settings: in vivo
[28] = Selectivity for HDAC1 over HDAC11
[29] = Selectivity for HDAC1 over HDAC3
[30] = Clearance in rat at 2 mg/kg, iv and 4 mg/kg, po; type: ADME, organism-based; settings: in vivo
[31] = Selectivity for HDAC1 over HDAC2
[32] = Half life in rat at 2 mg/kg, iv and 4 mg/kg, po; type: ADME, organism-based; settings: in vivo
[33] = Volume of distribution at steady state in rat at 2 mg/kg, iv and 4 mg/kg, po; type: ADME, organism-based; settings: in vivo, read-out: Vdss
[34] = Volume of distribution at steady state in rhesus monkey at 0.5 mg/kg, iv and 1 mg/kg, po; type: ADME, organism-based, Macaca mulatta; settings: in vivo, read-out: Vdss
[35] = Drug level in HCT116 cells xenografted mouse plasma at ip qd after 24 hrs on day 21

SMILES: CNC(=O)C(NC(=O)OC)c1ccc(C(=O)Nc2cc(-c3cccs3)ccc2N)cc1 (stereo not given)
Activity (HCT-116): 410 nM

SMILES: CNC(=O)[C@@H](N)c1ccc(C(=O)Nc2cc(-c3cccs3)ccc2N)cc1
Activity (HCT-116): 480 nM

SMILES: CNC(=O)C(NC(C)=O)c1ccc(C(=O)Nc2cc(-c3cccs3)ccc2N)cc1 (stereo not given)
Activity (HCT-116): 620 nM

SMILES: NC(=O)[C@@H](N)Cc1ccc(C(=O)Nc2cc(-c3cccs3)ccc2N)cc1
Activity (HCT-116): 260 nM

SMILES: NC(=O)[C@@H](N)c1ccc(C(=O)Nc2cc(-c3cccs3)ccc2N)cc1
Activity (HCT-116): 510 nM

SMILES: NC(=O)[C@H](N)Cc1ccc(C(=O)Nc2cc(-c3cccs3)ccc2N)cc1
Activity (HCT-116): 390 nM

solubility [1]: 185 µM (≈ 67.8 µg/mL)
logD [2]: 1.49
SMILES: NC(=O)C(N)c1ccc(C(=O)Nc2cc(-c3cccs3)ccc2N)cc1 (stereo not given)
Activity (HCT-116): 350 nM

Selectivity ratio [3]: > 5000
solubility [1]: 185 µM (≈ 70.4 µg/mL)
Activity [4]: 35 µM
concentration at 2 h [5]: 17.9 µM
bioavailability [6]: 5%
concentration at 24 h [7]: 0.02 µM
Vd [8]: 3.2 L/kg
Selectivity ratio [9]: > 5000
clearance [10]: 16 mL/min/kg
Selectivity ratio [11]: 3500
half-life [12]: 1.6 h
bioavailability [13]: 17%
Selectivity ratio [14]: > 5000
concentration at 2 h [15]: 28.6 µM
Activity [16]: > 50 µM
concentration at 4 h [17]: 4.1 µM
Activity [18]: 3.6 µM
Activity [19]: 3.4 µM
Activity [20]: > 50 µM
Activity [21]: > 50 µM
concentration at 4 h [22]: 10 µM
half-life [23]: 5.4 h
Selectivity ratio [24]: > 5000
bioavailability [25]: 27%
Activity [26]: > 50 µM
clearance [27]: 11 mL/min/kg
Selectivity ratio [28]: 360
Selectivity ratio [29]: 340
clearance [30]: 38 mL/min/kg
Selectivity ratio [31]: 13
half-life [32]: 5.9 h
logD [2]: 1.57
Vd [33]: 7.6 L/kg
Vd [34]: 1.6 L/kg
concentration at 24 h [35]: 0.01 µM
SMILES: CNC(=O)C(N)c1ccc(C(=O)Nc2cc(-c3cccs3)ccc2N)cc1 (stereo not given)
Activity (HCT-116): 450 nM
